# Assay outcomes deposited in PubChem by several laboratories.
# CHOP inh: CHOP inhibition in unfolded protein response. inhibition, % at 10 µM. CHO-K1 CHOP-promoter luciferase, tunicamycin-induced, 15-18 h. 220,000 tested, 3.8% active. AID 2732;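 active = compounds that reduced the stress-induced luciferase reporter signal by more than about 70% of percent inhibition, limit read from the data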;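 note: 0% = tunicamycin plus vehicle and 100% = wells without tunicamycin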
# Autophagy mod: autophagy modulation, high-content screen; MEF GFP-LC3 puncta imaging; test concentration mostly 10 µM; calls only at 10 µM (by protocol); 190,000 tested, 0.98% active;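 active = percentage of spot-positive cells more than 3 SD above its plate mean, without a fluorescence outlier flag or 80% toxicity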;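 note: spot-positive cell cutoff set from DMSO-treated cells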
# L major viab: inhibitors of Leishmania major promastigote growth; Leishmania major promastigotes, resazurin fluorescence viability; AID 1063; 200,000 tested, 9% active; inhibition, % at 10 µM; in the data active = inhibition above about 50%;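 note: promastigotes grown with compound for 44 hours at 28 °C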
# bCat nuc transl: modulators of beta-catenin nuclear translocation. nuclear translocation activity, % at 5 µM. HeLa beta-catenin nuclear translocation, immunofluorescence imaging. AID 1665. 190,000 tested, 0.3% active;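 active = nuclear translocation activity above 50% at 5 µM, with a well cell count of 50 or more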;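 note: per-cell ratio of nuclear to cytoplasmic median beta-catenin stain intensity; plate controls were DMSO negative control for no effect and GSK-3 inhibitor IX positive control for full effect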
#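 Test system: human HeLa cells, native beta-catenin. Compound dosing: 5 µM primary single dose, 0.1% DMSO, 0.02–20 µM confirmation series. Incubation: compound exposure 24 h at 37°C. Detection: beta-catenin immunostaining with DAPI counterstain, 20x imaging, 6 fields/well. Read-out basis: Nuclear/cytoplasmic beta-catenin signal ratio, % activation.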
# MT stabilizer: microtubule stabilization, imaging screen; % tubulin-high responders, % at 10 µM; HeLa tubulin immunostaining HCS, 24 h; share of cells brighter than vehicle mean+2SD; 200,000 tested, 0.83% active;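 active = plate Z-score above 3 for both tubulin-high and condensed-nucleus cell shares, with cell loss under 80%, at 10 µM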;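 note: anti alpha tubulin signal scored within the nucleus-defined area of each cell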
# Dynein transport: dynein cargo transport inhibition. 3617.4 mouse cells, GR-EGFP nuclear translocation imaging; test concentration mostly 20 µM; stimulated with dexamethasone, 1 µM; active compounds read low. z-score, hits read low. 220,000 tested, 0.47% active;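 active = plate z-score of nuclear minus cytoplasmic receptor signal below a set negative limit, without overly bright fluorescence or cell loss, cut at about -3.5 in these data, passing the limit was not always enough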;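 note: z-score of nuclear minus cytoplasmic ring GR-EGFP intensity difference per well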
#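 Buffer or medium: tet-free, stripped-serum medium; Also added: dexamethasone, 1.0 µM final; Technique: high-content fluorescence imaging after fixation; Times: 48 h induction, 1 h compound, 30 min dex at 37 °C; Read-out: per-cell GR-EGFP intensity, nucleus versus surrounding cytoplasmic ring, well-averaged.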
# Numbers without * were called inactive; i = inactive; · = not tested or not shown; + = active, no number. Rows were chosen to be rich in hits. Some 12% of all compounds tested hit in one or more screens of this group.
SMILES,CHOP inh,Autophagy mod,L major viab,bCat nuc transl,MT stabilizer,Dynein transport
Clc1ccc2nc(N3CCNCC3)nc(-c3ccccc3)c2c1,·,i,100.5*,4.2,5.6,2.9
COCCNCCCCOc1c(Cl)cc(C)cc1Br,4.8,i,97.7*,0.3,1.6,-0.218
O=C1NCC(COc2ccc(Cl)cc2)O1 (centres undefined),31.7,i,-7.1,-2.2,2.0,-0.106
Nc1nnc(-c2cc3ccccc3oc2=O)s1,-43.6,i,14.3,0.2,3.1,-0.211
O=Cc1cccn1-c1sc2c(c1C(=O)O)CCCC2,27.1,i,19.7,-0.4,1.2,0.293
N#C/C(=C\c1cn(CCOc2ccccc2F)c2ccccc12)C(=O)NCc1cccs1,27.0,+,45.0,0.6,2.9,-0.145
COc1ccc(C(=O)c2cc([N+](=O)[O-])ccc2N2CCCC2)cc1,31.1,i,4.8,-4.4,19.8*,0.0886
O=C(NCCOc1ccc2ccccc2c1)c1cncc(Br)c1,-19.2,·,·,0.5,·,0.113
COC(=O)c1ccc(NC(=O)COc2ccc(C3C(C#N)=C(N)Oc4c3ccc3ccccc43)cc2OC)cc1 (centres undefined),27.0,i,94.8*,-2.5,4.2,2.33
O=C(C(Cc1ccccc1)N1C(=O)c2ccccc2C1=O)N1c2ccccc2CCc2ccccc21 (centres undefined),9.3,i,57.5*,1.5,4.4,-0.102
COc1ccc(C2C=C(c3ccc(Br)s3)Nc3ncnn32)cc1OC (centres undefined),-1.6,i,-5.7,57.9*,29.2*,-0.0799
CCNc1nc(CC)nc2c1oc1ccccc12,12.4,i,56.6*,-2.3,2.9,0.352
COc1ccccc1OCC(=O)Nc1cc(S(=O)(=O)N2CCCCC2)ccc1N1CCCCC1,6.7,i,98.0*,-1.9,1.9,1.7
Cc1cc(=O)n2c(C(=O)Nc3ccc(C(=O)OC(C)C)cc3)c(C(=O)Nc3ccccc3)sc2n1,96.0*,i,8.8,-5.0,5.1,0.367
O=C(N/N=C/c1cc(Cl)cc([N+](=O)[O-])c1O)c1cc(-c2ccccn2)nc2ccccc12,24.1,·,·,-1.1,·,-0.62
Cc1ccc(C)c(NC(=O)CSc2nnc(-c3ccccc3C)o2)c1,49.4,i,-1.3,-8.6,6.8,-0.781
O=C1CC(N2CCN(C3CC(=O)N(CCc4ccccc4)C3=O)CC2)C(=O)N1CCc1ccccc1 (centres undefined),1.3,i,2.1,-0.9,4.1,-1.28
C/C(CC(C)(C)C1CCCCC1)=N\NC(N)=S,-3.3,i,100.5*,·,1.9,2.43
CCCCNc1ncnc2c1cnn2-c1ccccc1,·,i,10.8,77.1*,31.9*,-0.163
COc1ccccc1C(=O)N1CCN(Cc2nc3cc([N+](=O)[O-])ccc3n2C)CC1,7.5,i,4.0,-3.7,3.0,0.938
O=C(NC(=S)Nc1ccc(N2CCOCC2)c(Cl)c1)c1cncc(Br)c1,26.6,i,82.4*,·,1.7,-0.357
CCOC(=O)COC(=O)c1ccc(Oc2cc(C)nc(SC)n2)cc1,17.5,i,-9.8,-1.0,3.2,0.118
CN1CCN(c2nc(-c3ccccc3)c3cc(Cl)ccc3n2)CC1,-25.7,i,86.0*,0.5,2.6,-1.68
COc1ccc(N2C(=NC(C)=O)SC3CS(=O)(=O)CC32)cc1OC (centres undefined),33.9,i,-6.0,-3.3,1.3,-0.445
Cc1nnc(NC(=O)CCC(=O)N2CCN(CCc3ccccc3)CC2)s1,·,·,·,-0.5,·,·
SMILES,CHOP inh,Autophagy mod,L major viab,bCat nuc transl,MT stabilizer,Dynein transport
COCCNC(=O)c1onc(CSc2ccc(Cl)cc2)c1C(=O)O,11.6,i,-6.9,-0.9,3.7,-0.356
COc1cc(/C=C/CN2CCN(CCC(C)C)C(CCO)C2)ccc1O (centres undefined),4.7,i,14.7,2.1,4.4,1.15
CCN(CC(=O)NC(C)(C)C)C(=O)C(c1ccccc1)c1ccccc1,10.6,i,8.6,-0.4,3.5,0.507
C[C@@H]1CN(c2c(F)c(N)c3c(=O)c(C(=O)O)cn(C4CC4)c3c2F)C[C@H](C)N1,6.5,·,·,0.4,·,·
O=S(=O)(NC1CCCCC1Sc1ncccn1)c1ccccc1 (centres undefined),9.8,i,64.9*,-3.4,4.1,1.07
COc1ccc(-c2cc(CCCC(=O)NCCc3cc(OC)ccc3OC)no2)cc1,57.4,i,12.5,-1.1,4.3,-0.175
CCN(CC)CCN1C(=O)c2ccccc2NC1c1ccc(C)cc1 (centres undefined),29.0,i,57.1*,-0.8,0.4,0.0239
Cc1nc2ccc(S(=O)(=O)NCC(=O)N3CCC(C)CC3)cc2s1,52.6,i,-4.4,-0.4,3.2,-0.373
Cc1nc(C)c(-c2csc(Nc3cccc(O)c3)n2)s1,17.6,i,7.2,1.0,7.2,0.614
Cc1ccc(OCCCN2C(=O)C(=O)c3cccc(C)c32)cc1,66.7,i,3.8,-1.9,2.5,-0.428
CC(C)(C)c1cccc(/C=N/O)c1O,75.5*,i,52.5*,-0.1,4.4,-1.03
O=C(Nc1cnn(Cc2ccc(F)cc2)c1)c1cc(-c2ccco2)on1,6.9,i,69.2*,-2.9,1.2,1.28
COc1ccc(C)cc1S(=O)(=O)n1ccnc1C,2.9,i,-1.1,0.5,1.4,1.43
COc1ccc(CCNC(=O)c2ccn[nH]2)cc1OC,3.0,i,0.7,0.6,3.2,-0.0751
CCOc1ccc(/C(O)=C2/C(=O)C(=O)N(CCN(CC)CC)C2c2cccs2)cc1 (centres undefined),-21.1,·,·,1.0,·,-1.69
Cc1cc(C)nc(SCc2cnc(C)nc2N)n1,-9.0,i,-2.3,0.4,1.2,0.698
Cc1nn(C)c(C)c1S(=O)(=O)N(CC(=O)Nc1ccc2c(c1)OCO2)c1ccc(C(C)C)cc1,11.7,i,50.1*,-4.6,3.3,-0.135
COc1ccc2c(=O)c3c(=O)n(Cc4ccco4)c(-c4ccc(C)cc4)nc3oc2c1,33.6,i,59.2*,-4.8,2.5,-0.175
CCN(CC)C(=O)C1CCN(S(=O)(=O)c2ccc(C3CNC(=O)C3)cc2)CC1 (centres undefined),-10.1,·,-7.4,-1.7,5.3,-0.469
Cn1c(=O)c(=O)n(C)c2cc(S(=O)(=O)Nc3ccc4c(c3)OCCO4)ccc21,34.6,i,64.0*,-0.4,2.9,-0.501
COc1ccc(Nc2nc(-c3cccs3)nc3ccccc23)c(OC)c1,10.8,i,41.0,-0.1,2.7,3.77
O=C(CCc1nc(-c2ccccc2)no1)Nc1cc(C(F)(F)F)ccc1Cl,93.3*,i,-8.3,0.0,1.9,0.0629
Cc1cc([N+](=O)[O-])nn1CCCC(=O)Nc1sc2c(c1C(N)=O)CCCC2,28.4,i,5.8,1.5,2.5,-0.354
O=[N+]([O-])c1ccc2c(c1N1CCCCC1)=NC1(CCCCC1)[N+]=2[O-],14.1,·,·,0.2,·,-1.42
